# Laboratory results published in ChEMBL document CHEMBL4414663, “Pyrazole-4-Carboxamide (YW2065): A Therapeutic Candidate for Colorectal Cancer via Dual Activities of Wnt/β-Catenin Signaling Inhibition and AMP-Activated Protein Kinase (AMPK) Activation” (J Med Chem, 2019).
# Activity calls are given as the source filed them. The rule behind the calls is not given here.
# Columns and labels:
# [1] = Inhibition of Wnt/beta-Catenin signaling in human SW620 cells incubated for 24 hrs by TCF/LEF dual-luciferase reporter assay; format: cell-based; details: SW-620, 24 h
# Outline: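 SW480 or SW620 cells seeded at 200,000/well and transiently transfected 24 h later with TOPflash firefly luciferase plus pRLTK-Renilla using lipofectamine 2000. After 16 h the medium was replaced with compound at a range of concentrations, three replicates each. Dual firefly/Renilla luciferase read 24 h later.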
# [2] = Toxicity in C57BL/6 mouse assessed as effect on ALT level at 100 mg/kg/day, ip for 21 days; format: organism-based; details: in vivo, 504 h
# [3] = AUC (0 to infinity) in C57BL/6J mouse at 5 mg/kg, po by UPLC-MS analysis; format: ADME, organism-based; design: dose 5 mg/kg, time infinity, route oral; details: in vivo
# Outline: (§1)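 Male C57BL/6J mice, 2-3 months, 23-26 g. Single 5 mg/kg dose in 5% Kolliphor in saline, given iv (n=3) or by oral gavage (n=5). Tail-vein blood taken at 0.25, 0.5, 1, 4, 8 and 12 h and spun to plasma. Plasma analysed by LC-MS/MS on a triple quadrupole with a C18 column. Parameters from non-compartmental analysis.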
# [4] = system: SW-620; assay: Induction of apoptosis in human SW620 cells assessed as necrotic cells level at 1 uM incubated for 48 hrs by AAD-7 and FITC-annexin-V staining based flow cytometry (reference value: 0.027%); format: functional
# [5] = system: SW-620; assay: Induction of apoptosis in human SW620 cells assessed as early apoptotic cells level at 3 uM incubated for 48 hrs by AAD-7 and FITC-annexin-V staining based flow cytometry (reference value: 18.6%); format: functional
# [6] = target: Mitogen-activated protein kinase kinase kinase kinase 4 (Homo sapiens) (UniProt O95819); assay: Inhibition of MAP4K4 (unknown origin) at 1000 nM relative to control
# Outline: (§2)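 Single-concentration screen at 1000 nM against a 273-kinase panel, reported as percent inhibition.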
# [7] = system: SW-620; assay: Induction of apoptosis in human SW620 cells assessed as early apoptotic cells level at 1 uM incubated for 48 hrs by AAD-7 and FITC-annexin-V staining based flow cytometry (reference value: 18.6%); format: functional
# [8] = organism: Homo sapiens; assay: Inhibition of Wnt/beta-Catenin signaling in human SW620 cells assessed as reduction in cyclinD1 mRNA expression at 10 uM incubated for 24 hrs by real-time PCR analysis; format: cell-based
# Outline: (§3)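 SW620 cells (RPMI 1640, 10% FBS) in 6-well plates, incubated 24 h, then treated with compound at several concentrations, three replicates each, for 24 h. Total RNA isolated with Trizol/phenol-chloroform; 2 µg reverse transcribed; Wnt target gene mRNA quantified by PCR.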
# [9] = system: SW-620; assay: Growth inhibition of human SW620 cells over-expressing constitutively active beta-catenin S33Y mutant incubated for 72 hrs by Cell-titer-fluor reagent based assay; format: functional; details: SW-620, 72 h
# Outline: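 SW620 cells, parental, overexpressing β-catenin S33Y, or with Axin-1 knocked down by lentiviral shRNA. Treated with compound or vehicle for 72 h.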
# [10] = Tmax in C57BL/6J mouse at 5 mg/kg, po by UPLC-MS analysis; format: ADME, organism-based; details: in vivo
# Outline: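 Male C57BL/6J mice, 2–3 months old, 23–26 g. Single 5 mg/kg dose in 5% Kolliphor in saline, IV (n = 3) or oral gavage (n = 5). Tail-vein blood taken at 0.25, 0.5, 1, 4, 8 and 12 h and centrifuged to plasma. Analysed by LC-MS/MS (QTRAP 4000, C18 column); parameters from non-compartmental analysis.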
# [11] = organism: Homo sapiens; assay: Inhibition of Wnt/beta-Catenin signaling in human SW620 cells assessed as reduction in MMP7 mRNA expression at 10 uM incubated for 24 hrs by real-time PCR analysis; format: cell-based; outline: as §3
# [12] = target: Cyclin-dependent kinase 17 (Homo sapiens) (UniProt Q00537); assay: Inhibition of CDK17 (unknown origin) at 1000 nM relative to control; outline: as §2
# [13] = Half life in C57BL/6J mouse at 5 mg/kg, iv by UPLC-MS analysis; format: ADME, organism-based; details: in vivo; outline: as §1
# [14] = target: Proto-oncogene tyrosine-protein kinase Src (Homo sapiens) (UniProt P12931); assay: Inhibition of SRC (unknown origin) at 1000 nM relative to control; outline: as §2
# [15] = system: SW-620; assay: Induction of apoptosis in human SW620 cells assessed as late apoptotic cells level at 3 uM incubated for 48 hrs by AAD-7 and FITC-annexin-V staining based flow cytometry (reference value: 7.6%); format: functional
# [16] = system: SW-620; assay: Induction of apoptosis in human SW620 cells assessed as necrotic cells level at 3 uM incubated for 48 hrs by AAD-7 and FITC-annexin-V staining based flow cytometry (reference value: 0.027%); format: functional
# [17] = target: Serine/threonine-protein kinase Nek6 (Homo sapiens) (UniProt Q9HC98); assay: Inhibition of NEK6 (unknown origin) at 1000 nM relative to control; outline: as §2
# [18] = Toxicity in C57BL/6 mouse assessed as effect on glucose level at 100 mg/kg/day, ip for 21 days; format: organism-based; details: in vivo, 504 h
# [19] = Toxicity in C57BL/6 mouse assessed as effect on body weight at 100 mg/kg/day, ip for 21 days; format: organism-based; details: in vivo, 504 h
# [20] = system: HEK293; assay: Induction of Axin-1 protein expression in recombinant human Wnt-3a-induced Wnt-HEK293 cells at 1 uM by fluorescence microscopy; format: functional, cell-based
# Outline: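 HEK293 cells treated at 1 µM, stained with anti-Axin-1 antibody and DAPI, imaged by fluorescence microscopy.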
# [21] = system: Mus musculus; assay: Activation of AMPK in nude mouse xenografted with human SW620 cells assessed as increase in AMPK phosphorylation at 50 mg/kg, ip QD for 32 consecutive days by Western blot analysis; format: functional, organism-based
# Outline: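 Nude mice carried subcutaneous SW620 xenografts (2×10^6 cells, right flank). Dosing began once mean tumor volume reached 100–200 mm³: 50 mg/kg ip once daily for 32 days, vehicle 10% DMSO/10% Kolliphor/80% saline. Tumors taken at day 32 and lysed in RIPA with protease inhibitors. Western blot with 20 µL of 2 mg/mL lysate on 7.5% SDS-PAGE, probed for pAMPK/AMPK or pACC/ACC, ECL detection.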
# [22] = system: HT-29; assay: Induction of apoptosis in human HT-29 cells incubated for 48 hrs by AAD-7 and FITC-annexin-V staining based flow cytometry; format: functional, cell-based
# [23] = target: Ribosomal protein S6 kinase alpha-3 (Homo sapiens) (UniProt P51812); assay: Inhibition of RPS6KA3 (unknown origin) at 1000 nM relative to control; outline: as §2
# [24] = system: Mus musculus; assay: Inhibition of Wnt/beta-Catenin signaling in nude mouse xenografted with human SW620 cells assessed as reduction in MMP7 mRNA expression at 50 mg/kg, ip QD for 32 consecutive days by RT-PCR analysis; format: organism-based; details: in vivo
# Outline: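 Six-week-old nude mice implanted subcutaneously in the right flank with 2×10^6 SW620 cells. Randomized at mean tumor volume 100–200 mm³, n = 6/group. Dosed IP once daily for 32 days at 10 or 50 mg/kg, or vehicle (10% DMSO, 10% Kolliphor, 80% saline). Tumors collected at day 32; Axin-2, MMP-7 and S100A4 expression measured by RT-PCR.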
# Sequence of Serine/threonine-protein kinase Nek6 (Homo sapiens) (Q9HC98 whole entry): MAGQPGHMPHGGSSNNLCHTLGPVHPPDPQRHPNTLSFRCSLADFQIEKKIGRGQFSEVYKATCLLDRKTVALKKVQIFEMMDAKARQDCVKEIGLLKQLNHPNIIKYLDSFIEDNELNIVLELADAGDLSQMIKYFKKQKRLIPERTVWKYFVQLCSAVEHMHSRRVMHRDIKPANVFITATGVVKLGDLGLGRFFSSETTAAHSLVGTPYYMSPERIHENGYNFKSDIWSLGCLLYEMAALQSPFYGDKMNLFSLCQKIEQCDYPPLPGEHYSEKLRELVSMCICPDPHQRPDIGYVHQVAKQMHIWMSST
# Sequence of Cyclin-dependent kinase 17 (Homo sapiens) (Q00537 whole entry, looked up): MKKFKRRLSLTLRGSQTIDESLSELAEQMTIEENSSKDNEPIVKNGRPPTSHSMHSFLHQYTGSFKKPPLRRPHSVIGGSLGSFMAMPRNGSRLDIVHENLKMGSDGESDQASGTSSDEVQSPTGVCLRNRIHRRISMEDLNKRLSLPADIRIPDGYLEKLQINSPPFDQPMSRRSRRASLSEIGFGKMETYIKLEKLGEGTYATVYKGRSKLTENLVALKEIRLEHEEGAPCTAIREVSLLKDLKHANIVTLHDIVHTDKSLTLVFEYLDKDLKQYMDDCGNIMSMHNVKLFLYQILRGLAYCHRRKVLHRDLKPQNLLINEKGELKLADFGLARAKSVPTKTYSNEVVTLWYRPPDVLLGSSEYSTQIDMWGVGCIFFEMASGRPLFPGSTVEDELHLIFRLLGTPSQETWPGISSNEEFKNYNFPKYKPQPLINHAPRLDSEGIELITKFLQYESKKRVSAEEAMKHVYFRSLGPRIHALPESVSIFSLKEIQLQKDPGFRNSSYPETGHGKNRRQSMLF
# Sequence of Proto-oncogene tyrosine-protein kinase Src (Homo sapiens) (P12931 2-536 limits assumed): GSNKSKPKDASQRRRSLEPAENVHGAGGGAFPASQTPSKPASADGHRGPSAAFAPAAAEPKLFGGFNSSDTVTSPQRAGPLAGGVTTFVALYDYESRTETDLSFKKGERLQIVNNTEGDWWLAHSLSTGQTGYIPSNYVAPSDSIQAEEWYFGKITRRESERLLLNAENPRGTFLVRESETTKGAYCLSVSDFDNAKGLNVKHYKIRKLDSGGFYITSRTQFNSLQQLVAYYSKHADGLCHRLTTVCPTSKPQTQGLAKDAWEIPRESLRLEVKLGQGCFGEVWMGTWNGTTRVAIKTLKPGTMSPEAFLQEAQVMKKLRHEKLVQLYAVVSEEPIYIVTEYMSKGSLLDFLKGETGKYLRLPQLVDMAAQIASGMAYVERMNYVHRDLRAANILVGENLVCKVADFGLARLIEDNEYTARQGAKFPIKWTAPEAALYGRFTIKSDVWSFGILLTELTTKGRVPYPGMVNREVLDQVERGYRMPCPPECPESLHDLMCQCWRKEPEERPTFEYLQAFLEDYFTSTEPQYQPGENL
# Sequence of Mitogen-activated protein kinase kinase kinase kinase 4 (Homo sapiens) (O95819 2-1239 limits assumed): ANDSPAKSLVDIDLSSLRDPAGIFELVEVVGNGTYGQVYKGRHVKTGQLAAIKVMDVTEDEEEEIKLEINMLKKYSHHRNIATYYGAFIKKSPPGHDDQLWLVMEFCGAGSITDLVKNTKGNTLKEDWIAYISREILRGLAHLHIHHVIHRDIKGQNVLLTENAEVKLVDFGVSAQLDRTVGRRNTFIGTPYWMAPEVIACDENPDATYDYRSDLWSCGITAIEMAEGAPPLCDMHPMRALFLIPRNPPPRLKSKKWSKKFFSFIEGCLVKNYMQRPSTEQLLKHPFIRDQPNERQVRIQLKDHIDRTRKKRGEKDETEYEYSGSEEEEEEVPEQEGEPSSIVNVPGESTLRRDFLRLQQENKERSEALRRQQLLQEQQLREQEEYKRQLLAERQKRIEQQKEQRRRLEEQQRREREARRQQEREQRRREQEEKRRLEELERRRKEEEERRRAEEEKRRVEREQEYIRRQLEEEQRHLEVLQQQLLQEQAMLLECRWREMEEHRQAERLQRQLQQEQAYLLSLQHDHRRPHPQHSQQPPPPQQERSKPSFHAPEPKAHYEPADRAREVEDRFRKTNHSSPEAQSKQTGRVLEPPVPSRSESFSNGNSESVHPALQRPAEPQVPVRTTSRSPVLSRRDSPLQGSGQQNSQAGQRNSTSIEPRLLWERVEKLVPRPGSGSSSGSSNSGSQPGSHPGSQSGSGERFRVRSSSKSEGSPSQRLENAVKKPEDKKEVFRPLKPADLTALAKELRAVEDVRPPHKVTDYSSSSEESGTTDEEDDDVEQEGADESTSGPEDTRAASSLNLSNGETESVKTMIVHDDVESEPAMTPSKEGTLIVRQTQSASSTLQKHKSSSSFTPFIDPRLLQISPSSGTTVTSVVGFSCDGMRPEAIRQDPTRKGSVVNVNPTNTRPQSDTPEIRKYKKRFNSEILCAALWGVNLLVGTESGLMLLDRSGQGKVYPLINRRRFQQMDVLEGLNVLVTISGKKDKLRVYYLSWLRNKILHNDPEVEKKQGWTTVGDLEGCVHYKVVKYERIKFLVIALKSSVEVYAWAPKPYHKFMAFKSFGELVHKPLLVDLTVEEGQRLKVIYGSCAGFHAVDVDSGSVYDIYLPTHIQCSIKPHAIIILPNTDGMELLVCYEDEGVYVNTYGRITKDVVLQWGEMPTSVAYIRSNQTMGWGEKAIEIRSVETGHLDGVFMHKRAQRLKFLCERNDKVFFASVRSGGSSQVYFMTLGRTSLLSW
# Sequence of Ribosomal protein S6 kinase alpha-3 (Homo sapiens) (P51812 whole entry): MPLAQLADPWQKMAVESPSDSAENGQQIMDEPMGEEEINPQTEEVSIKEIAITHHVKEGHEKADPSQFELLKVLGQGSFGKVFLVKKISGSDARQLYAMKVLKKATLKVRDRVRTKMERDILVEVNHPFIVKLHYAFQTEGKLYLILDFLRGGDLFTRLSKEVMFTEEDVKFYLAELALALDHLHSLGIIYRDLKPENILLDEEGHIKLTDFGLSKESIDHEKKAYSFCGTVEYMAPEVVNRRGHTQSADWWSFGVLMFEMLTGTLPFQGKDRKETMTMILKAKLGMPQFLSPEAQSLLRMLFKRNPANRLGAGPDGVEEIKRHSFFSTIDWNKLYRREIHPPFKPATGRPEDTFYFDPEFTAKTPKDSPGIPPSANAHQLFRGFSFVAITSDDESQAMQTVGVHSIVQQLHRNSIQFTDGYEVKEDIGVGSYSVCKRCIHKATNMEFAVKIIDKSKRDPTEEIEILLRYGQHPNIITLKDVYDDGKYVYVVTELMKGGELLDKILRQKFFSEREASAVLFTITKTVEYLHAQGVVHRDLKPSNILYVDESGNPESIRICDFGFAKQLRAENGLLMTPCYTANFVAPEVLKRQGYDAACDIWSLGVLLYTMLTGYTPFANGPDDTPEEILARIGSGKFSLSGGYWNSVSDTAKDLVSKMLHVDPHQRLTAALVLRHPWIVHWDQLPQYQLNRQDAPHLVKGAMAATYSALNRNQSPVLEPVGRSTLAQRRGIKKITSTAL
smiles,measurement,setting,value
Cc1c(C(=O)Nc2ccc3ccccc3n2)cnn1-c1ccccc1Br,IC50,[1],0.000194 µM
same,Activity,[2],Non-Toxic
same,AUC(0-inf),[3],13200 ng·h/mL
same,Activity,[4],0%
same,Activity,[5],35.7%
same,inhibition,[6],Active
same,Activity,[7],23.4%
same,inhibition,[8],Active
same,IC50,[9],0.0678 µM
same,Tmax,[10],0.3 h
same,inhibition,[11],Active
same,inhibition,[12],Active
same,half-life,[13],3.1 h
same,inhibition,[14],Active
same,Activity,[15],19.2%
same,Activity,[16],0.048%
same,inhibition,[17],Active
same,Activity,[18],Non-Toxic
same,Activity,[19],Non-Toxic
same,Activity,[20],Active
same,Activity,[21],Active
same,Activity,[22],Dose-dependent effect
same,inhibition,[23],39%
same,inhibition (INH),[24],Active
